The source of these data is ChEMBL document CHEMBL4316633, “The Antiangiogenic Activity of Naturally Occurring and Synthetic Homoisoflavonoids from the Hyacinthaceae ( sensu APGII)” (J Nat Prod, 2019).

Active and inactive are the calls of the source. No cut-off for these calls is given here.

Data set [1] is described as follows: Antiproliferative activity against HREC assessed as reduction in cell number incubated for 44 hrs by alamar blue based fluorescence assay. It is filed as functional. The conditions noted are these: Homo sapiens.
Data set [2] in a line: Antiproliferative activity against human ARPE19 assessed as reduction in cell number incubated for 44 hrs by alamar blue based fluorescence assay. The settings on record: ARPE-19 cells.
Data set [3] can be described thus: Cytotoxicity against human 92-1 cells assessed as reduction in cell number incubated for 44 hrs by alamar blue based fluorescence assay.
For data set [4], the species on record is Homo sapiens. Nature of the data set: Antiangiogenic activity against HREC assessed as reduction in tube formation at 0.05 to 0.5 uM incubated for 8 hrs by matrigel based tube formation assay. In kind it is functional. Put shortly: (§1)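 HRECs (passage 5–8), 15,000 cells in EGM-2 medium, plated on Matrigel basement membrane coat with DMSO vehicle or graded compound concentrations; SH-11037 as positive control. Images taken after 8 h; tubule length quantified by Angiogenesis Analyzer macros and expressed relative to DMSO control. Mean ± SEM, n=3–6 wells, duplicate experiments; one-way ANOVA with Dunnett's test.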

Data set [5] is described as follows: Cytotoxicity against human Y79 cells assessed as reduction in cell number incubated for 44 hrs by alamar blue based fluorescence assay.
For data set [6], the species on record is Homo sapiens. Nature of the data set: Antiangiogenic activity against HREC assessed as reduction in tube formation at 0.01 to 0.1 uM incubated for 8 hrs by matrigel based tube formation assay. It is filed as functional. In a few lines: as §1
For data set [7], the species on record is Homo sapiens. Nature of the data set: Antiangiogenic activity against HREC assessed as reduction in tube formation incubated for 8 hrs by matrigel based tube formation assay. In kind it is functional. In a few lines:
as §1

A short description of data set [8]: Antiproliferative activity against HUVEC assessed as reduction in cell number incubated for 44 hrs by alamar blue based fluorescence assay. The settings on record: human, HUVEC cells. Put shortly: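 Primary endothelial cells (HRECs, HUVECs; passage 5–8) in EGM-2; 2,500 cells seeded, 24 h at 37°C, 5% CO2, then compounds 0.5 nM–500 μM for 44 h. alamarBlue added 4 h, fluorescence ex 560/em 590 nm.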

The species entered for data set [9] is Homo sapiens. Kind of data set: Antiangiogenic activity against HREC assessed as reduction in tube formation at 0.01 to 0.1 nM incubated for 8 hrs by matrigel based tube formation assay. In kind it is functional. In a few lines:
as §1

Regarding `CCOc1ccc(C(=O)/C=C/c2ccc(OC)c(OC)c2)c(O)c1C`, the GI50 in [1] was 3.9 µM. Besides, the GI50 at 44 h in data set [2], in [3] and in data set [5] was above 100 µM each time. Also, the inhibition result in the data set listed under Homo sapiens [4] is “Active”.

As to `COc1ccc(C[C@@H]2COc3cc(OC)c(OC)c(OC)c3C2=O)cc1O`, the inhibition result in the data set filed under Homo sapiens [6] was “Active”. Moreover, the GI50 in [1] was determined as 0.035 µM. For the same compound, the GI50 at 44 h was above 100 µM in [2], above 100 µM in data set [3] and 85 µM in data set [5].

As to `COc1ccc(/C=C2\COc3cc(OC)c(OC)c(O)c3C2=O)cc1O`, the GI50 in data set [1] was 0.26 µM. Further, the GI50 at 44 h in data set [2] was 4.8 µM; in data set [3], above 100 µM; in [5], 2.4 µM. Besides, the inhibition entry in the data set filed under Homo sapiens [4] is “Active”.

In the case of `COc1ccc(/C=C2\COc3cc(OC(C)=O)cc(O)c3C2=O)cc1O`, the GI50 in [1] was 18 µM. For the same compound, the GI50 at 44 h came out at 67 µM in [3], 26 µM in data set [8] and 58 µM in [5]. Further, in the data set filed under Homo sapiens [7], the inhibition result is “Dose-dependent effect”.

For `COc1ccc(CC2COc3cc(OC)c(OC)c(OC)c3C2)cc1O` (racemic), the inhibition result in the data set filed under Homo sapiens [9] was “Active”. Also, the GI50 in [1] stood at 0.00023 µM. Further, the GI50 at 44 h in [2] worked out at 0.00034 µM; in [3], 52 µM; in data set [5], 18 µM.
